# This is one part of a sample in which hits are shown more often than they occur.
# Insulin prom act = TRM-6 insulin promoter activation. activation, % at 2 µM. AID 1296. TRM-6 cells, insulin promoter eGFP reporter, imaging; plate-scaled: unstimulated 0, stimulated control 100. actives 0.81% (n = 130,000);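 active = activation at 2 µM above a set limit, confirmed on inspection of the cell images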;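 also: share of cells whose green reporter signal exceeds an intensity cutoff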
#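 Test system: human fetal islet-derived TRM-6 cells with tamoxifen-inducible insulin promoter–eGFP reporter. Compound dosing: 2 µM final, single concentration. Incubation: tamoxifen pre-incubation 15 h overnight, then compound exposure 48 h at 37 °C. Signal: fixed-cell fluorescence microscopy, eGFP plus Hoechst.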
# Hits are given with their value; . = inactive; [ ] = dose if it differs, or a comment.
SMILES,Insulin prom act
N#C/C(=C/c1cccs1)c1nc2ccccc2[nH]1,.
CCC(C)NC(=O)c1n[nH]c(=O)c2ccccc12 (stereo not given),.
C[C@H](NS(=O)(=O)c1ccccc1)C(=O)OCC(=O)NC(=O)Nc1ccc2c(c1)OCCO2,.
O=S(=O)(c1ccc(Cl)c(NC(=S)Nc2cccc(O)c2)c1)N1CCOCC1,.
Cc1nc(NC(=O)COc2ccccc2)sc1C(=O)Nc1ccccc1,.
O=C(Nc1ccccc1N1CCOCC1)c1ccccc1NS(=O)(=O)c1ccc(F)cc1,.
COC(=O)C(C(=O)N1CCN(C)CC1)C1CCCCCC1 (stereo not given),431
O=C(Oc1ccc(C(=S)N2CCOCC2)cc1)c1ccccc1,.
Cc1ccc(OCC(=O)Nc2ccc([N+](=O)[O-])cc2)cc1,.
CCCN1CCC(N(C)CCc2ccc(OC)c(OC)c2)CC1,127.3
O=C(NC1CCCCC1)c1cc([N+](=O)[O-])ccc1N1CCCCC1,.
Cc1ccc(NC(=O)C2(C)Cc3ccccc3C(=O)O2)cc1 (stereo not given),.
CC(C)Oc1ccc(NC(=O)c2ccncc2)cc1,.
CC(C)Cn1c(N)c(C(=O)CSc2nnnn2C)c(=O)n(C)c1=O,.
CSc1cnc2c(N)nc(N(C)C)nc2n1,.
CCCCC(C(=O)NC1CCCC1)N(Cc1ccco1)C(=O)Cn1nnc(-c2ccc(F)cc2)n1 (stereo not given),.
CC(=O)N1CCN(C(=S)c2ccc(N(C)C)cc2)CC1,.
O=C(COc1ccc(S(=O)(=O)NC2CCCCC2)cc1Cl)NCc1ccc2c(c1)OCO2,100
O=[N+]([O-])c1ccc(COc2ccc(CNc3ccccc3)cc2)cc1,.
CCN(CC(=O)NC1CCS(=O)(=O)C1)C(=O)/C=C/c1cccs1 (stereo not given),.
CCCCCCNS(=O)(=O)c1ccc(NC(=O)C2CCCO2)cc1 (stereo not given),.
Cc1cc2c(s1)CCCCC(=O)N2,.
O=C(Nc1ccccn1)c1ccc(S(=O)(=O)c2ccc(Cl)cc2)cc1,.
CC(=O)Nc1cccc(NC(=O)CSc2nnnn2C(C)C)c1,.
COc1ccc(NC(=O)CC2C(=O)N(Cc3ccccc3)C(=S)N2CCN2CCOCC2)cc1 (stereo not given),333
SMILES,Insulin prom act
COc1ccccc1NC(=O)CCc1nc(-c2ccccc2F)no1,305
OCc1nc2ccccc2n1CC(O)Cn1ccc2ccccc21 (stereo not given),91
Cc1ccc(-c2nnn(CC(=O)N(c3cccc(F)c3)C(C(=O)NC3CCCC3)c3ccco3)n2)o1 (stereo not given),.
O=C(Nc1cc(C(F)(F)F)ccc1-n1cncn1)c1ccc(-c2ccccc2)cc1,78
CCN1C(=O)/C(=C\C=C2/C=CC=CN2CC)SC1=S,.
Nc1cc(Oc2ccc(F)cc2F)cc([N+](=O)[O-])c1,.
CC(=O)Nc1sc(C)c(C)c1C(=O)OCC(=O)Nc1cc(S(=O)(=O)N2CCCCC2)ccc1Cl,.
COc1ccccc1/C=C/C(=O)NC(=S)N(C)C1CCCCC1,.
CCOC(=O)C1C(=O)CC(C)(O)C(C(=O)OCC)C1c1ccc(C)s1 (stereo not given),.
Cc1ccc(-c2nnn(CC(=O)N(CC3CCCO3)C(C(=O)NC3CCCC3)c3ccc(O)cc3)n2)o1 (stereo not given),.
Cn1c(N)c(C(=O)COC(=O)c2ccc(Cl)nc2)c(=O)n(C)c1=O,.
COc1ccc(N2CCN(C(=O)Cc3ccc(-n4c(=O)[nH]c5ccccc5c4=O)cc3)CC2)cc1,.
CCOC(=O)c1oc2ccc(CNC(C)(C)C)c(Cl)c2c1C,431
O=C(CN1CCN(c2cccc(Cl)c2)CC1)N1CCCC1,.
CC(=O)Nc1ccc(S(=O)(=O)Nc2ccc3c(c2)C(=O)OC3)cc1,.
CC(C)C[C@@H]1NC(=O)[C@H](Cc2ccc(O)cc2)NC(=O)c2cc([N+](=O)[O-])cc(I)c2NCCC[C@@H](C(N)=O)NC1=O,.
Cc1ccc2sc(C)[n+](CCC(C)S(=O)(=O)[O-])c2c1 (stereo not given),.
Cc1ccc(C(=O)NC(=S)Nc2ccccc2N2CCCC2)cc1[N+](=O)[O-],.
O=C(NC1CCCc2ccccc21)C1CCN(S(=O)(=O)c2cnc[nH]2)CC1 (stereo not given),.
C1=C(c2ccccc2)Nc2ccccc2N=C1c1ccccc1,.
CCC(=O)c1ccc(OCC(=O)NCC2(N3CCCCC3)CCCCC2)cc1,.
CN(C)S(=O)(=O)c1cccc(C(=O)Nc2ccccc2)c1,.
O=C(COCc1nc2ccccc2c(=O)[nH]1)NCC1CCCCC1,486.2
S=C(c1ccc(-c2ccccc2Cl)o1)N1CCOCC1,.
Cc1nc(S(=O)(=O)N2CCOCC2)c(C#N)c(C)c1Cl,.
SMILES,Insulin prom act
CCc1ccc(NC(=S)N2CCCCCCC2)cc1,.
CCS(=O)(=O)c1ccc2oc(SCC(=O)NC3CCCC(C)C3C)nc2c1 (stereo not given),93
O=C(NCCN1CCOCC1)C1CCN(S(=O)(=O)N2CCCC2)CC1,.
Cc1ccccc1CN1CCc2c(OCC(=O)N3CCCc4ccccc43)cccc2C1=O,128.0
CC(C)(C)NC(=O)/C(=C/c1ccccc1F)NC(=O)c1ccc([N+](=O)[O-])cc1,.
CCOCCCNC(=O)c1ccc(CS(=O)(=O)Cc2ccc(C)cc2)o1,.
CC(C)(C)OC(=O)N1CCCC1C(=O)NCCc1ccccc1 (stereo not given),.
CSc1ccc(/C=N/NC(=O)c2ccc(O)cc2)cc1,.
COc1ccc2cc(Br)ccc2c1CC(=O)NC(C)(C)C,.
Cc1ccc(S(=O)(=O)Nc2cc(C(C)C)c(O)cc2C)cc1,.
N#Cc1c(-c2ccccc2Cl)noc1/C=C/Nc1ccc(C(=O)O)cc1,.
Cc1nn(CC(=O)Nc2cccc(S(N)(=O)=O)c2)c(C)c1[N+](=O)[O-],.
CCOC(=O)c1cc2sc(C)cc2n1CC(=O)NCc1ccc(F)cc1,.
O=C1CC(C(=O)O)S/C(=N\NC(=O)c2ccc(F)cc2)N1 (stereo not given),.
O=C(Nc1cccc(-c2cnc3ccccc3n2)c1)c1cccc(NC(=O)c2ccco2)c1,.
Cc1ccc(S(=O)(=O)NC(c2ccccc2)C(C)C(=O)n2nc(C)cc2C)cc1 (stereo not given),117.4
CCCCC(=O)NS(=O)(=O)c1ccc(N=NN2CCOCC2)cc1,.
CC(NC(=O)C(C(=O)c1cccc([N+](=O)[O-])c1)n1cc(Cl)ccc1=O)c1ccccc1 (stereo not given),.
Nc1c(C(=O)Nc2nccs2)sc2nc(-c3cccs3)cc(C(F)(F)F)c12,181.7[may fluoresce]
CCC(=O)Nc1ccc(C(=O)NNC(=O)COc2cccc(C)c2)cc1,.
Cc1ccc(S(=O)(=O)CC(=O)Nc2ccc(Cl)cn2)cc1,.
CN(C)c1ccc(CNn2cnnc2SCc2ccc(F)cc2)cc1,.
Cc1occc1-c1nnc(SCC(=O)NCCc2ccccc2)n1C(C)c1ccccc1 (stereo not given),.
O=C1C(Cl)=C(NCC2CCCO2)C(=O)N1CCc1ccccc1 (stereo not given),608.3
CCOC(=O)c1cc2ccccc2n1CCN(CC)CC,78
COc1ccc(C(=O)N2N=C(c3cccc(OC)c3)CC2(O)C(F)(F)F)cc1 (stereo not given),.
COc1ccccc1N1CCN(C(CNS(=O)(=O)c2ccccc2)c2cccnc2)CC1 (stereo not given),.
CCN(CC)c1ccc(N2C(=O)/C(=C/c3cccnc3)SC2=S)cc1,.
Clc1ccc(OCc2nnc(-c3ccccc3Br)o2)c(Cl)c1,120
COc1ccc(CNC(=O)C/C(C)=N/NC(=O)COc2ccc(C)cc2Br)cc1,.

# Source: PubChem
